The text below walks through data of ChEMBL document CHEMBL1122821, “Synthesis and some pharmacological properties of 18 potent O-alkyltyrosine-substituted antagonists of the vasopressor responses to arginine-vasopressin” (J Med Chem, 1985).

In assay [1] the test system is Rattus norvegicus. The assay can be described thus: In vivo antidiuretic activity in rats under ethanol anesthesia. In kind it is functional, Urine. The gist of the method: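 Rats under ethanol anesthesia, with the USP posterior pituitary reference standard as reference. Agonistic activity is expressed in units per milligram.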
The species named for assay [2] is Rattus norvegicus. The assay can be described thus: In vitro anti-oxytocic potency was evaluated in the presence of 0.5 mM of Mg2+. In kind it is functional. Particulars: read-out: pA2 (converted). The procedure, abridged: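 Isolated rat uterus in medium containing 0.5 mM Mg2+. USP posterior pituitary reference standard used as agonist. In vitro pA2 values were derived as in Bankowski et al.; means ± SE.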

The species named for assay [3] is Rattus norvegicus. Briefly: In vitro anti-oxytocic potency was evaluated in the absence of Mg2+. In kind it is functional. Conditions: read-out: pA2 (converted). The procedure, abridged:
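Isolated rat uterus in medium containing no Mg2+. USP posterior pituitary reference standard used as agonist. In vitro pA2 values were derived as in Bankowski et al.; means ± SE.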

Assay [4] relates to Rattus norvegicus. Briefly: In vivo anti-vasopressor activity measured as the negative logarithm of the effective dose / the estimated volume of distribution (67 mL/kg). The format is ADME, organism-based. Conditions: read-out: pA2 (converted). The gist of the method: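 Rats treated with phenoxybenzamine under urethane anesthesia. Pressor responses to the USP posterior pituitary standard were given intravenously. Effective dose (nmol/kg) was interpolated on a log scale; means ± SE of at least four estimates. pA2 = −log(effective dose / 67 mL/kg).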

The species named for assay [5] is Rattus norvegicus. The assay can be described thus: Antidiuretic activity was evaluated for the compound in rats under ethanol anesthesia; antagonist. In kind it is functional, Urine. The gist of the method:
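Rats under ethanol anesthesia, with USP posterior pituitary reference standard as agonist. Each peptide was given at a high and a low dose, bracketing the dose that cuts the response to 2x units of agonist to the 1x-unit response. Effective dose (nmol/kg) was interpolated on a log scale. In vivo pA2 = −log(effective dose / 67 mL/kg). Means ± SE of at least four estimates.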

The structures appear in SMILES notation. Starred links: 1 amine or outer side, 2 acyl side, 3 side chain; linkers in the order of their positions; H or OH if unused. Positions of bridges follow the written chain, without caps; N, C: chain ends. Non-standard residues stand in square brackets, D forms with d. Residues, ends and D or L forms follow the SMILES beside them. X2 = O=C(CC1(S[*:2])CCCCC1)[*:1]

As to `CCOc1ccc(C[C@@H]2NC(=O)CC(C)(C)SSC[C@@H](C(=O)N3CCC[C@H]3C(=O)N[C@@H](CCCN=C(N)N)C(=O)NCC(N)=O)NC(=O)[C@H](CC(N)=O)NC(=O)[C@H](C(C)C)NC(=O)[C@H](Cc3ccccc3)NC2=O)cc1`, in the assay on Rattus norvegicus [1], the Activity was 0.62 units/mg.

In the assay with Rattus norvegicus [1], `COc1ccc(C[C@@H]2NC(=O)CC(C)(C)SSC[C@@H](C(=O)N3CCC[C@H]3C(=O)N[C@@H](CCCN=C(N)N)C(=O)NCC(N)=O)NC(=O)[C@H](CC(N)=O)NC(=O)[C@H](C(C)C)NC(=O)[C@H](Cc3ccccc3)NC2=O)cc1` registered an Activity of 2.9 units/mg.

For the molecule `CCOc1ccc(C[C@@H]2NC(=O)CC(C)(C)SSC[C@@H](C(=O)N3CCC[C@H]3C(=O)N[C@H](CCCN=C(N)N)C(=O)NCC(N)=O)NC(=O)[C@H](CC(N)=O)NC(=O)[C@H](C(C)C)NC(=O)[C@H](Cc3ccccc3)NC2=O)cc1`, the Activity in the assay with Rattus norvegicus [1] amounted to 0.2 units/mg.

In the case of `CCOc1ccc(C[C@@H]2NC(=O)CC(CC)(CC)SSC[C@@H](C(=O)N3CCC[C@H]3C(=O)N[C@H](CCCN=C(N)N)C(=O)NCC(N)=O)NC(=O)[C@H](CC(N)=O)NC(=O)[C@H](C(C)C)NC(=O)[C@H](Cc3ccccc3)NC2=O)cc1`, in the assay on Rattus norvegicus [1], the Activity stood at 0.07 units/mg.

In the assay on Rattus norvegicus [1], `CCC1(CC)CC(=O)N[C@@H](Cc2ccc(OC)cc2)C(=O)N[C@@H](Cc2ccccc2)C(=O)N[C@@H](C(C)C)C(=O)N[C@@H](CC(N)=O)C(=O)N[C@H](C(=O)N2CCC[C@H]2C(=O)N[C@H](CCCN=C(N)N)C(=O)NCC(N)=O)CSS1` had an Activity of 0.11 units/mg.

On to `CCOc1ccc(C[C@@H]2NC(=O)CC(CC)(CC)SSC[C@@H](C(=O)N3CCC[C@H]3C(=O)N[C@@H](CCCN=C(N)N)C(=O)NCC(N)=O)NC(=O)[C@H](CC(N)=O)NC(=O)[C@H](CCC(N)=O)NC(=O)[C@H](Cc3ccccc3)NC2=O)cc1`, for which, in the assay on Rattus norvegicus [1], the Activity is 0.035 units/mg.

Take `COc1ccc(C[C@@H]2NC(=O)CC(C)(C)SSC[C@@H](C(=O)N3CCC[C@H]3C(=O)N[C@H](CCCN=C(N)N)C(=O)NCC(N)=O)NC(=O)[C@H](CC(N)=O)NC(=O)[C@H](CCC(N)=O)NC(=O)[C@H](Cc3ccccc3)NC2=O)cc1`: the Kb in the assay listed under Rattus norvegicus [2] is 57.5 nM; in the assay filed under Rattus norvegicus [3], 24.5 nM; with Rattus norvegicus [4], 11 nM. In the assay on Rattus norvegicus [1], this molecule displayed an Activity of 3.5 units/mg.

In the case of `CCOc1ccc(C[C@@H]2NC(=O)CC(C)(C)SSC[C@@H](C(=O)N3CCC[C@H]3C(=O)N[C@@H](CCCN=C(N)N)C(=O)NCC(N)=O)NC(=O)[C@H](CC(N)=O)NC(=O)[C@H](CCC(N)=O)NC(=O)[C@H](Cc3ccccc3)NC2=O)cc1`, the Activity with Rattus norvegicus [1] was determined as 0.59 units/mg.

In the assay with Rattus norvegicus [1], `COc1ccc(C[C@@H]2NC(=O)CC(C)(C)SSC[C@@H](C(=O)N3CCC[C@H]3C(=O)N[C@H](CCCN=C(N)N)C(=O)NCC(N)=O)NC(=O)[C@H](CC(N)=O)NC(=O)[C@H](C(C)C)NC(=O)[C@H](Cc3ccccc3)NC2=O)cc1` returned an Activity of 3.2 units/mg.

Consider `CCOc1ccc(C[C@@H]2NC(=O)CC(CC)(CC)SSC[C@@H](C(=O)N3CCC[C@H]3C(=O)N[C@@H](CCCN=C(N)N)C(=O)NCC(N)=O)NC(=O)[C@H](CC(N)=O)NC(=O)[C@H](C(C)C)NC(=O)[C@H](Cc3ccccc3)NC2=O)cc1` [listing 1 of 2 here], for which the Kb in the assay listed under Rattus norvegicus [2] was 37.2 nM; in the assay filed under Rattus norvegicus [3], 7.41 nM; in the assay with Rattus norvegicus [4], 3.8 nM.

In the case of `CCOc1ccc(C[C@@H]2NC(=O)CC(CC)(CC)SSC[C@@H](C(=O)N3CCC[C@H]3C(=O)N[C@@H](CCCN=C(N)N)C(=O)NCC(N)=O)NC(=O)[C@H](CC(N)=O)NC(=O)[C@H](C(C)C)NC(=O)[C@H](Cc3ccccc3)NC2=O)cc1` [listing 2 of 2 here], in the assay on Rattus norvegicus [1], the Activity was 0.1 units/mg.

In the assay with Rattus norvegicus [1], `CCC1(CC)CC(=O)N[C@@H](Cc2ccc(OC)cc2)C(=O)N[C@@H](Cc2ccccc2)C(=O)N[C@@H](C(C)C)C(=O)N[C@@H](CC(N)=O)C(=O)N[C@H](C(=O)N2CCC[C@H]2C(=O)N[C@@H](CCCN=C(N)N)C(=O)NCC(N)=O)CSS1` showed an Activity of 0.24 units/mg.

Consider `CCOc1ccc(C[C@@H]2NC(=O)CC(CC)(CC)SSC[C@@H](C(=O)N3CCC[C@H]3C(=O)N[C@H](CCCN=C(N)N)C(=O)NCC(N)=O)NC(=O)[C@H](CC(N)=O)NC(=O)[C@H](CCC(N)=O)NC(=O)[C@H](Cc3ccccc3)NC2=O)cc1`, for which the Activity in the assay with Rattus norvegicus [1] came to 0.0003 units/mg.

As for `CCC1(CC)CC(=O)N[C@@H](Cc2ccc(OC)cc2)C(=O)N[C@@H](Cc2ccccc2)C(=O)N[C@@H](CCC(N)=O)C(=O)N[C@@H](CC(N)=O)C(=O)N[C@H](C(=O)N2CCC[C@H]2C(=O)N[C@@H](CCCN=C(N)N)C(=O)NCC(N)=O)CSS1`, the Activity with Rattus norvegicus [1] came out at 0.066 units/mg.

On to `COc1ccc(C[C@@H]2NC(=O)CC3(CCCCC3)SSC[C@@H](C(=O)N3CCC[C@H]3C(=O)N[C@H](CCCN=C(N)N)C(=O)NCC(N)=O)NC(=O)[C@H](CC(N)=O)NC(=O)[C@H](CCC(N)=O)NC(=O)[C@H](Cc3ccccc3)NC2=O)cc1`, for which the values for the Kb in the assay filed under Rattus norvegicus [2], in the assay listed under Rattus norvegicus [3] and in the assay with Rattus norvegicus [4] were 57.5 nM, 7.41 nM and 2.4 nM, respectively. Further, in the assay with Rattus norvegicus [1], the Activity was 0.31 units/mg.

In the assay listed under Rattus norvegicus [5], `CCOc1ccc(C[C@@H]2NC(=O)CC3(CCCCC3)SSC[C@@H](C(=O)N3CCC[C@H]3C(=O)N[C@@H](CCCN=C(N)N)C(=O)NCC(N)=O)NC(=O)[C@H](CC(N)=O)NC(=O)[C@H](C(C)C)NC(=O)[C@H](Cc3ccccc3)NC2=O)cc1` (Y(Et)FVNCPRG-NH2; linker N-5 via X2) displayed an Activity of 7.1 mg. Besides, the Kb in the assay filed under Rattus norvegicus [2] is 87.1 nM; in the assay filed under Rattus norvegicus [3], 9.55 nM.

With `CCOc1ccc(C[C@@H]2NC(=O)CC3(CCCCC3)SSC[C@@H](C(=O)N3CCC[C@H]3C(=O)N[C@H](CCCN=C(N)N)C(=O)NCC(N)=O)NC(=O)[C@H](CC(N)=O)NC(=O)[C@H](C(C)C)NC(=O)[C@H](Cc3ccccc3)NC2=O)cc1` (Y(Et)FVNCP[dR]G-NH2; linker N-5 via X2), in the assay listed under Rattus norvegicus [5], the Activity is on record as 7.57 mg. The Kb in the assay on Rattus norvegicus [4] is 6.92 nM.

On to `COc1ccc(C[C@@H]2NC(=O)CC3(CCCCC3)SSC[C@@H](C(=O)N3CCC[C@H]3C(=O)NC(CCCN=C(N)N)C(=O)NCC(N)=O)NC(=O)[C@H](CC(N)=O)NC(=O)[C@H](CCC(N)=O)NC(=O)[C@H](Cc3ccccc3)NC2=O)cc1` (stereo in doubt), for which the Kb in the assay filed under Rattus norvegicus [2] is 15.5 nM; in the assay listed under Rattus norvegicus [3] it was 28.2 nM; in the assay with Rattus norvegicus [4], 3.89 nM. For the same molecule, the Activity with Rattus norvegicus [1] came to 0.23 units/mg.

For the molecule `CCC1(CC)CC(=O)N[C@@H](Cc2ccc(OC)cc2)C(=O)N[C@@H](Cc2ccccc2)C(=O)N[C@@H](CCC(N)=O)C(=O)N[C@@H](CC(N)=O)C(=O)N[C@H](C(=O)N2CCC[C@H]2C(=O)NC(CCCN=C(N)N)C(=O)NCC(N)=O)CSS1` (stereo in doubt) [listing 1 of 2 here], the Kb in the assay filed under Rattus norvegicus [2] was 7.94 nM; in the assay filed under Rattus norvegicus [3] it was 19.1 nM; in the assay on Rattus norvegicus [4] it was 2.69 nM.

In the assay on Rattus norvegicus [1], `CCC1(CC)CC(=O)N[C@@H](Cc2ccc(OC)cc2)C(=O)N[C@@H](Cc2ccccc2)C(=O)N[C@@H](CCC(N)=O)C(=O)N[C@@H](CC(N)=O)C(=O)N[C@H](C(=O)N2CCC[C@H]2C(=O)NC(CCCN=C(N)N)C(=O)NCC(N)=O)CSS1` (stereo in doubt) [listing 2 of 2 here] returned an Activity of 0.019 units/mg.

`COc1ccc(C[C@@H]2NC(=O)CC(C)(C)SSC[C@@H](C(=O)N3CCC[C@H]3C(=O)NC(CCCN=C(N)N)C(=O)NCC(N)=O)NC(=O)[C@H](CC(N)=O)NC(=O)[C@H](CCC(N)=O)NC(=O)[C@H](Cc3ccccc3)NC2=O)cc1` (stereo in doubt): the figures for the Kb in the assay listed under Rattus norvegicus [2], in the assay filed under Rattus norvegicus [3] and in the assay with Rattus norvegicus [4] were 43.7 nM, 17 nM and 4.9 nM, respectively. The molecule also yielded an Activity in the assay on Rattus norvegicus [1] of 0.46 units/mg.

`CCOc1ccc(C[C@@H]2NC(=O)CC(C)(C)SSC[C@@H](C(=O)N3CCC[C@H]3C(=O)NC(CCCN=C(N)N)C(=O)NCC(N)=O)NC(=O)[C@H](CC(N)=O)NC(=O)[C@H](CCC(N)=O)NC(=O)[C@H](Cc3ccccc3)NC2=O)cc1` (stereo in doubt) [listing 1 of 2 here]: the values for the Kb in the assay listed under Rattus norvegicus [2], in the assay filed under Rattus norvegicus [3] and in the assay on Rattus norvegicus [4] were 38.9 nM, 14.1 nM and 5.37 nM, respectively.

In turn, `CCOc1ccc(C[C@@H]2NC(=O)CC(C)(C)SSC[C@@H](C(=O)N3CCC[C@H]3C(=O)NC(CCCN=C(N)N)C(=O)NCC(N)=O)NC(=O)[C@H](CC(N)=O)NC(=O)[C@H](CCC(N)=O)NC(=O)[C@H](Cc3ccccc3)NC2=O)cc1` (stereo in doubt) [listing 2 of 2 here] returned an Activity in the assay with Rattus norvegicus [1] of 0.23 units/mg.
